Assay results from ChEMBL document CHEMBL1138666, “Direct influence of C-terminally substituted amino acids in the Dmt-Tic pharmacophore on delta-opioid receptor selectivity and antagonism” (J Med Chem, 2004).
Square brackets hold non-standard residues; d marks the D form. Peptide text beside a SMILES is read from it. ξ: configuration not given here. Dmt = Cc1cc(O)cc(C)c1C[C@H](N)C(=O)O; Tic = O=C(O)[C@@H]1Cc2ccccc2CN1; ξTic = O=C(O)C1Cc2ccccc2CN1

What was measured:
Rattus norvegicus = species on record: Rattus norvegicus; experiment: Ratio of binding affinities for rat Opioid receptors mu 1 and delta 1
[1] = Binding affinity for rat Opioid receptor delta 1
Summary of the method: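 Rat brain synaptosomes (P2), preincubated to remove endogenous opioids and stored at -80 °C in buffered 20% glycerol. […] Filters were PEI-soaked GF/C, washed thrice in ice-cold buffered BSA. Five to eight doses, duplicates, independent preparations; Ki by Cheng-Prusoff, mean ± SE.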

[2] = target: T1, Delta-type opioid receptor (Mus musculus, UniProt P32300); experiment: Antagonist activity against deltorphin in mouse vas deferens assay; assay type: functional, tissue-based; conditions: read-out: pA2 (converted)
Summary of the method: (§1)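 Mouse vas deferens, field-stimulated with supramaximal-voltage bipolar rectangular pulses. Antagonism was scored as a rightward shift of the deltorphin C log(concentration)-response curve and reported as pA2, the negative log molar antagonist concentration that doubles the agonist concentration needed for the original submaximal response.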

[3] = Binding affinity for rat Opioid receptor mu 1
Mu-type opioid receptor [4] = target: T2, Mu-type opioid receptor (Cavia porcellus, UniProt P97266); experiment: Inhibition of Opioid receptor mu 1 in guinea pig ileum assay; assay type: functional, tissue-based
Summary of the method: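 Male guinea pig ileum myenteric plexus-longitudinal muscle, field-stimulated with supramaximal-voltage bipolar rectangular pulses. Inhibition of the electrically evoked twitch was measured, with dermorphin as reference agonist. IC50 was taken from concentration-response curves, mean ± SE of at least five to six fresh tissues.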

[5] = target: T1, Delta-type opioid receptor; experiment: Inhibition of Delta opioid receptor in mouse vas deferens assay; assay type: functional
Summary of the method: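 Mouse vas deferens, field-stimulated with supramaximal-voltage bipolar rectangular pulses. Inhibition of the electrically evoked twitch was measured, with deltorphin C as reference agonist. IC50 was taken from concentration-response curves, mean ± SE of at least five to six fresh tissues.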

Mu-type opioid receptor [6] = target: T2, Mu-type opioid receptor; experiment: Antagonist activity against dermorphin in guinea pig ileum assay; assay type: functional, tissue-based; conditions: read-out: pA2 (converted)
Summary of the method: as §1, with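 “Male guinea pig ileum myenteric plexus-longitudinal muscle,” for “Mouse vas deferens,”, “dermorphin” for “deltorphin C”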

T2 sequence (P97266 whole entry): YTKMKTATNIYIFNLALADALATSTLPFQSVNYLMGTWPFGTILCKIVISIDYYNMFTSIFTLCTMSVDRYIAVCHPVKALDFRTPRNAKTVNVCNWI
T1 sequence (P32300 whole entry): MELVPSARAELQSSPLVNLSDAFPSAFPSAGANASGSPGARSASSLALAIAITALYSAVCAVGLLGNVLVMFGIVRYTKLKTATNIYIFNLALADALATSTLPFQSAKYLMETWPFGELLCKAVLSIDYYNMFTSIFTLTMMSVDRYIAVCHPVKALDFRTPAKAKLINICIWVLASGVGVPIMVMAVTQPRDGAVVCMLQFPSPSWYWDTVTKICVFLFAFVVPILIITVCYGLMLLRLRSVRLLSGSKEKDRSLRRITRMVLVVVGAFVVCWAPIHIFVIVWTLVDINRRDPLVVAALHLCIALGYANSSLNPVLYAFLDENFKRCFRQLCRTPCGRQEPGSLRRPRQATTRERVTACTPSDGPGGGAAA

SMILES | Ratio (Rattus norvegicus) | Ki [1] | Kb [2] | Ki [3] | IC50 (Mu-type opioid receptor [4]) | IC50 [5] | Kb (Mu-type opioid receptor [6])
Cc1cc(O)cc(C)c1C[C@H](N)C(=O)N1Cc2ccccc2C[C@H]1C(=O)N[C@@H](CCC(N)=O)C(=O)O | 1.43 | 0.32 nM | 1.05 nM | 465 nM | > 10000 nM |  | 
Cc1cc(O)cc(C)c1C[C@H](N)C(=O)N1Cc2ccccc2C[C@H]1C(=O)N[C@@H](CCC(=O)O)C(N)=O | 22.6 | 0.06 nM | < 0.1 nM | 1360 nM |  | 2500 nM | 
Cc1cc(O)cc(C)c1C[C@H](N)C(=O)N1Cc2ccccc2C[C@H]1C(=O)NCC(N)=O (H-[Dmt]-[Tic]-Gly-NH2) | 559 | 0.25 nM | 22.4 nM | 140 nM | > 10000 nM |  | 
Cc1cc(O)cc(C)c1C[C@H](N)C(=O)N1Cc2ccccc2C[C@H]1C(=O)NC(CCCCN)C(N)=O (single isomer, unassigned) | 24 | 0.71 nM | 13.5 nM | 17 nM | 7870 nM |  | 
Cc1cc(O)cc(C)c1C[C@H](N)C(=O)N1Cc2ccccc2C[C@H]1C(=O)N[C@@H](C)C(=O)O |  | 0.29 nM |  | 5820 nM | > 10000 nM |  | 
CC(=O)NCCCC[C@@H](NC(=O)[C@@H]1Cc2ccccc2CN1C(=O)[C@@H](N)Cc1c(C)cc(O)cc1C)C(=O)O | 1.05 | 0.08 nM | 0.513 nM | 86.8 nM | 1500 nM |  | 
Cc1cc(O)cc(C)c1C[C@H](N)C(=O)N1Cc2ccccc2C[C@H]1C(=O)NC(CO)C(N)=O (single isomer, unassigned) | 1.12 | 0.13 nM | 8.51 nM | 140 nM | > 10000 nM |  | 
Cc1cc(O)cc(C)c1C[C@H](N)C(=O)N1Cc2ccccc2C[C@H]1C(=O)N[C@H](CCC(=O)O)C(N)=O | 17.4 | 0.05 nM | 2.29 nM | 920 nM |  |  | < 7940 nM
Cc1cc(O)cc(C)c1C[C@H](N)C(=O)N1Cc2ccccc2C[C@H]1C(=O)N[C@@H](Cc1c[nH]c2ccccc12)C(=O)O (H-[Dmt]-[Tic]-Trp-OH) |  | 0.03 nM | 0.269 nM | 15.7 nM | 1500 nM |  | 
Cc1cc(O)cc(C)c1C[C@H](N)C(=O)N1Cc2ccccc2C[C@H]1C(=O)NC(CO)C(=O)O (single isomer, unassigned) | 10.5 | 0.27 nM | 1.32 nM | 2830 nM | > 10000 nM |  | 
Cc1cc(O)cc(C)c1C[C@H](N)C(=O)N1Cc2ccccc2CC1C(=O)N[C@@H](Cc1c[nH]c2ccccc12)C(=O)O (some centres undefined) (H-[Dmt]-[ξTic]-Trp-OH) | 462 |  |  |  |  |  | 
CC(=O)NCCCC[C@H](NC(=O)[C@@H]1Cc2ccccc2CN1C(=O)[C@@H](N)Cc1c(C)cc(O)cc1C)C(=O)O | 22.4 | 0.04 nM | 0.0851 nM | 1050 nM | > 10000 nM |  | 
Cc1cc(O)cc(C)c1C[C@H](N)C(=O)N1Cc2ccccc2C[C@H]1C(=O)N[C@H](CCC(N)=O)C(=O)O | 1.25 | 0.45 nM | 1.23 nM | 562 nM | > 10000 nM |  | 
Cc1cc(O)cc(C)c1C[C@H](N)C(=O)N1Cc2ccccc2C[C@H]1C(=O)NC(CCCN=C(N)N)C(N)=O (single isomer, unassigned) | 21 | 0.73 nM | 126 nM | 15.1 nM | 6600 nM |  | 
Cc1cc(O)cc(C)c1C[C@H](N)C(=O)N1Cc2ccccc2C[C@H]1C(=O)N[C@@H](CC(=O)O)C(N)=O | 8.88 | 0.29 nM | 7.59 nM | 2560 nM | > 10000 nM |  | 
Cc1cc(O)cc(C)c1C[C@H](N)C(=O)N1Cc2ccccc2C[C@H]1C(=O)N[C@H](CC(N)=O)C(=O)O | 5.4 | 0.74 nM | 5.89 nM | 4000 nM | > 10000 nM |  | 
Cc1cc(O)cc(C)c1C[C@H](N)C(=O)N1Cc2ccccc2C[C@H]1C(=O)N[C@H](C)C(=O)O | 20.4 |  |  |  |  |  | 
Cc1cc(O)cc(C)c1C[C@H](N)C(=O)N1Cc2ccccc2C[C@H]1C(=O)N[C@H](CC(=O)O)C(N)=O | 834 | 0.44 nM | 7.24 nM | 367 nM | > 10000 nM |  | 
Cc1cc(O)cc(C)c1C[C@H](N)C(=O)N1Cc2ccccc2C[C@H]1C(=O)N[C@@H](CC(N)=O)C(=O)O | 73 | 1.1 nM | 5.89 nM | 80.3 nM | > 10000 nM |  | 
Cc1cc(O)cc(C)c1C[C@H](N)C(=O)N1Cc2ccccc2C[C@H]1C(=O)NC(Cc1c[nH]cn1)C(=O)O (single isomer, unassigned) | 1.4 | 0.12 nM | 1.91 nM | 174 nM | > 10000 nM |  | 
Cc1cc(O)cc(C)c1C[C@H](N)C(=O)N1Cc2ccccc2C[C@H]1C(=O)NC(C)C(N)=O (stereo in doubt) | 158 | 0.3 nM | 25.1 nM | 47.5 nM | > 10000 nM |  | 
